In PMC9285861 (Biomacromolecules, 2019):
Like-named read-outs stand apart in the source and are kept apart here.

Tests used:
[1] = system: Human monocytic THP-1 cells; experiment: LSPR immunoassay of cytokine secretion, THP-1 cells; assay type: cell-based; settings: 37 °C, 2 h incubation, 5, 10, 15 μM, LSPR read-out
B cells = experiment: Blood cell association of ThT-labeled Aβ by flow cytometry, B cells; assay type: cell-based, human; settings: 1 h
In short: (§1)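 Heparinised whole blood, or blood washed five times in PBS (950g, 10 min) and resuspended in serum-free RPMI 1640, given ThT-labeled test peptide oligomers or fibrils at 5, 10, 15 μM, 1 h at 4 and 37 °C, triplicate. RBCs lysed; antibody staining 1 h on ice; 1% formaldehyde fixation; flow cytometry with populations gated by CD3, CD14, CD56, CD19, Lin1/HLA-DR, SSC-A.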

[2] = system: SH-SY5Y neuroblastoma cells; settings: 20 μM Aβ, 15 h, triplicate, ± SD
SH-SY5Y neuronal cells = settings: 20 μM Aβ, 2 h
NK cells = experiment: Blood cell association of ThT-labeled Aβ by flow cytometry, NK cells; assay type: cell-based, human; settings: especially with plasma proteins, 1 h
In short: as §1

Reverse phase HPLC = assay type: physicochemical; settings: Figure S2
[3] = system: human immune cell lines (T cells, B cells, or THP-1 cells); experiment: LSPR immunoassay of cytokine secretion, immune cell lines; assay type: cell-based; settings: for effect of plasma proteins on immune responses (cytokine secretion): 37 °C, human plasma versus RPMI-1640 medium, all three types of immune cells
In short: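 Jurkat T (RPMI-1640, 200 μg/mL […], 10% FBS), EBV-transformed B lymphoblasts and THP-1 (50 μM mercaptoethanol) cells at 1 × 10^6 cells/mL in human plasma proteins or RPMI-1640 took test peptide oligomers or fibrils, 5, 10, 15 μM final, 2 h at 4 and 37 °C. TNF and IL-6 in medium measured on antibody–gold nanorod LSPR chips via calibration curves; triplicate.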

Thioflavin T = assay type: physicochemical; settings: 50 μM Aβ, 100 μM ThT, 37 °C, without plasma proteins, Ex/Em 440/485 nm, triplicate
dendritic cells (DCs) = experiment: Blood cell association of ThT-labeled Aβ by flow cytometry, dendritic cells; assay type: cell-based, human; settings: 1 h
In short: as §1

monocytes = experiment: Blood cell association of ThT-labeled Aβ by flow cytometry, monocytes; assay type: cell-based, human; settings: 1 h, triplicate
In short: as §1

granulocytes = experiment: Blood cell association of ThT-labeled Aβ by flow cytometry, granulocytes; assay type: cell-based, human; settings: 1 h
In short: as §1

T cells = experiment: Blood cell association of ThT-labeled Aβ by flow cytometry, T cells; assay type: cell-based, human; settings: 1 h
In short: as §1

[4] = 5 μM, with plasma proteins, triplicate ± SD
[5] = 5 μM, without plasma proteins, triplicate ± SD
[6] = 10 μM, with plasma proteins, triplicate ± SD
[7] = 10 μM, without plasma proteins, triplicate ± SD
[8] = 15 μM, with plasma proteins, triplicate ± SD
[9] = 15 μM, without plasma proteins, triplicate ± SD

Substance: AIAEGDSHVLKEGAY-MEIFDVQGHVFGGKIFRVVDLGSHNVA [AβO]
- pro-inflammatory cytokine secretion (TNF, IL-6) of THP-1 cells [1]: prominent pro-inflammatory cytokine secretion
- change of association with B cells from whole blood to washed cells (B cells; 3 concentrations (5, 10, 15 μM)): slightly decreased
- cytotoxicity (PI-positive cells) ([2]; with plasma proteins): 30 ± 2%
- cytotoxicity (PI-positive cells) ([2]; without plasma proteins): 39 ± 2.6%
- cell membrane damage by HIM (SH-SY5Y neuronal cells; with plasma proteins): damage was reduced
- cell membrane damage by HIM (SH-SY5Y neuronal cells; without plasma proteins): significant damage including membrane deformation and blebbing
- association with NK cells (NK cells): very low association
- hydrophobicity by RP-HPLC (Reverse phase HPLC): slightly hydrophobic
- effect of plasma proteins on immune responses (cytokine secretion) [3]: mostly promoted
- expression of cytokines IL-6 and TNF by immune cells ([3]; 2 h incubation, LSPR sensor): significant expression
- time to saturation phase of ThT fibrillization kinetics (Thioflavin T): ~ 60 h
- association with DCs (dendritic cells (DCs); in the absence of plasma proteins, range over 5-15 μM): 78–85%
- association with DCs (dendritic cells (DCs); whole blood cells (with plasma proteins), range over 5-15 μM): 69–93%
- association with monocytes (monocytes; all concentrations (5, 10, 15 μM), all conditions): 90–100%
- association with granulocytes (granulocytes; with and without plasma proteins (no considerable difference)): 80–90%

Substance: AIAEGDSHVLKEGAY-MEIFDVQGHVFGGKIFRVVDLGSHNVA [Aβf]
- association with B cells (B cells; 10 μM, whole blood as the sentence is printed, triplicate ± SD): 36.6 ± 6.0%
- association with B cells (B cells; 15 μM, whole blood as the sentence is printed, triplicate ± SD): 57.1 ± 0.9%
- association with B cells (B cells; 3 concentrations (5, 10, 15 μM), washed cells as the sentence is printed): below 5%
- cytotoxicity (PI-positive cells) ([2]; with plasma proteins): not affected by plasma proteins
- cytotoxicity (PI-positive cells) ([2]; without plasma proteins): 13%
- cell membrane damage by HIM (SH-SY5Y neuronal cells; with plasma proteins): no damage was evident
- cell membrane damage by HIM (SH-SY5Y neuronal cells; without plasma proteins): no damage was evident
- association with NK cells (NK cells): no association
- hydrophobicity by RP-HPLC (Reverse phase HPLC): varying hydrophobicity
- effect of plasma proteins on immune responses (cytokine secretion) [3]: overall suppressed immune responses
- association with T cells (T cells; 5 μM, without plasma proteins (washed blood), triplicate ± SD): 5.2 ± 0.1%
- association with T cells (T cells; 10 μM, without plasma proteins (washed blood), triplicate ± SD): 38.2 ± 3.2%
- association with T cells (T cells; 15 μM, without plasma proteins (washed blood), triplicate ± SD): 51.8 ± 1.5%
- association with T cells (T cells; with plasma proteins (whole blood)): < 10%
- association with DCs (dendritic cells (DCs); [4]): 11.1 ± 3.7%
- association with DCs (dendritic cells (DCs); [5]): 38.2 ± 3.3%
- association with DCs (dendritic cells (DCs); [6]): 35 ± 0.7%
- association with DCs (dendritic cells (DCs); [7]): 69.2 ± 3.1%
- association with DCs (dendritic cells (DCs); [8]): 56.5 ± 13%
- association with DCs (dendritic cells (DCs); [9]): 71.2 ± 6.4%
- association with monocytes (monocytes; high concentrations): 60–80%
- association with monocytes (monocytes; low concentrations): 20–40%
- association with granulocytes (granulocytes; [4]): 7.0 ± 2.9%
- association with granulocytes (granulocytes; [5]): 11.7 ± 0.4%
- association with granulocytes (granulocytes; [6]): 21.6 ± 1.2%
- association with granulocytes (granulocytes; [7]): 38.5 ± 5.4%
- association with granulocytes (granulocytes; [8]): 35.7 ± 2.6%
- association with granulocytes (granulocytes; [9]): 51.8 ± 3.1%

Substance: AIAEGDSHVLKEGAY-MEIFDVQGHVFGGKIFRVVDLGSHNVA [Aβm, reference compound]
- time to saturation phase of ThT fibrillization kinetics (Thioflavin T): ~ 60 h
